# Activity calls are given as the source filed them.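 Rule for the calls, unless noted: active = viability loss from added drug above about 55%, and viability with drug at most 40%, in both replicates (limit read from the data, passing the limit was not always enough); inconclusive = both conditions met in only one replicate; inactive = neither replicate meets both conditions.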
# Experiments:
# [1] = reduced viability of SK-BR-3 breast cancer cells – cell-based, 24 h, human, pilot screen (AID 572;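 active = viability at or below 10% of carrier control in both of two separate runs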;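 note: compound exposure lasted between 18 and 24 h rather than exactly 24 h; 100% = carrier-treated control wells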); conditions: SK-BR-3 viability, CellTiter-Glo luminescence, at 10 µM, stronger effect = lower value
# [2] = HUVEC growth inhibition – cell-based, human, primary screen (AID 575;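 active = viability at or below 30% in both replicate assays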;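 note: 100% = median of untreated cell wells with 0.1% DMSO on each plate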); conditions: HUVEC proliferation, CellTiter-Glo luminescence, 72 h; at 10 µM; stronger effect = lower value
# Procedure, shortened: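 Assay system: Primary human umbilical vein endothelial cells | Quantity: 1250 cells per well | Medium: Supplemented EBM, 2% fetal bovine serum | Detection: CellTiter-Glo luminescence measuring cellular ATP | Read-out: % viability vs DMSO wells | Plate: Collagen-coated 384-well format | Times: 72 h exposure, 37 °C, 5% CO2, 30 min RT equilibration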
# [3] = H69AR cell proliferation blockers – human, duplicate replicates, primary screen (AID 580;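 active = viability at or under a set limit in both replicates, limit being median viability minus 3 SD, cut at about 48% in these data, passing the limit was not always enough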;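 note: 100% = mean luminescence of untreated wells and 0% = no signal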); conditions: H69AR lung tumor cells viability, ATP luminescence, 72 h; at 10 µM; stronger effect = lower value
# [4] = MRP1 drug-resistance reversers in H69AR cells – cell-based, doxorubicin co-treatment, pilot screen (AID 601); conditions: CellTiter-Glo, 72 h, at 10 µM; for differential viability (reversal): stronger effect = higher value
# [5] = yeast transport mutant growth inhibition pilot in 384-well plates, post-Golgi transport modulator project (AID 636; in the data active = inhibition above about 31%); conditions: absorbance 615 nm, about 18 h, stronger effect = higher value
# [6] = growth suppression of yeast trafficking mutant, preliminary HTS, modulators of trafficking downstream of Golgi apparatus project, 1536-format plate, OD 615 nm (AID 637; in the data active = inhibition above about 30%); conditions: yeast transport mutant growth, absorbance 615 nm, 18 h; stronger effect = higher value
# [7] = H69AR cells + 2 uM doxorubicin, measured here: viability with 2 uM doxorubicin, stronger effect = lower value
# [8] = H69AR cells, compound alone cytotoxicity
SMILES,viability [1],viability [2],viability [3],differential viability (reversal) ([4]; H69AR cells + 2 uM doxorubicin),"viability [4, 7]","viability [4, 8]",inhibition [5],inhibition [6]
c1ccc(-c2ccc(C(c3ccccc3)n3ccnc3)cc2)cc1 (stereo unspecified),140% (inactive),74.3% (inactive),63.3% (inactive),-2.76% (inactive),66%,63.3%,100% (active),100% (active)
O=[n+]1cc(-c2ccc(F)cc2)n([O-])c2c1CCC2,97% (inactive),100% (inactive),90.7% (inactive),1.25% (inactive),89.4%,90.7%,-1.82% (inactive),1.97% (inactive)
COc1cc2c(cc1OC)CN(C(=O)COc1ccc(C)c(C)c1)CC2,94% (inactive),91.4% (inactive),83.9% (inactive),-5.58% (inactive),89.5%,83.9%,-7.95% (inactive),1.29% (inactive)
CC(CCc1ccccc1)NC(=O)C1CCN(S(=O)(=O)c2cnc[nH]2)CC1 (stereo unspecified),110% (inactive),96.4% (inactive),91.3% (inactive),10.2% (inactive),81.1%,91.3%,-9.73% (inactive),-3.45% (inactive)
O=C(CN1C(=O)NC2(CCCCC2)C1=O)Nc1ccc(S(=O)(=O)N2CCOCC2)cc1,124% (inactive),98.3% (inactive),96.3% (inactive),13.6% (inactive),82.7%,96.3%,-3.38% (inactive),3.77% (inactive)
Cc1cc(C)n(CC(=O)O)n1,88% (inactive),106% (inactive),88.4% (inactive),-18.8% (inactive),107%,88.4%,-7.7% (inactive),-1.45% (inactive)
COC(=O)c1cccc(S(=O)(=O)N2CCC(C)CC2)c1,100% (inactive),105% (inactive),93.8% (inactive),-4.31% (inactive),98.1%,93.8%,0.52% (inactive),-3.44% (inactive)
Cc1nc2ccc(F)cc2cc1C(=O)NCC1CCCO1 (stereo unspecified),89% (inactive),90.3% (inactive),85.2% (inactive),-12.1% (inactive),97.3%,85.2%,-8.9% (inactive),3.27% (inactive)
CC(=O)[C@H]1CC[C@H]2[C@@H]3CCC4=CC(=O)CC[C@]4(C)[C@H]3[C@H](O)C[C@]12C,87% (inactive),83.6% (inactive),100% (inactive),3.85% (inactive),96.6%,100%,2.08% (inactive),-6.83% (inactive)
COc1ccc(OC)c(N(CC(=O)Nc2cccnc2)S(=O)(=O)c2ccc(OC)c(OC)c2)c1,112% (inactive),91% (inactive),83.7% (inactive),-2.03% (inactive),85.7%,83.7%,-6.58% (inactive),0.91% (inactive)
CCOC(=O)C(C#N)C(c1cccnc1)c1c(C)[nH][nH]c1=O (stereo unspecified),77% (inactive),107% (inactive),105% (inactive),9.4% (inactive),95.7%,105%,-7.43% (inactive),4% (inactive)
COCC(=O)Nc1cc(OC)ccc1OC,83% (inactive),89% (inactive),102% (inactive),5.8% (inactive),96.1%,102%,-2.86% (inactive),0.66% (inactive)
CC1Oc2ccccc2N(CC(=O)NCc2cccs2)C1=O (stereo unspecified),77% (inactive),98.8% (inactive),108% (inactive),13.8% (inactive),94.5%,108%,-6.71% (inactive),-0.91% (inactive)
CCOc1ccccc1NC(=O)CSc1nnc2c(CC)c(C)nc(N)n12,104% (inactive),113% (inactive),96.3% (inactive),-3.08% (inactive),99.4%,96.3%,-5.81% (inactive),-0.91% (inactive)
O=C1c2ccccc2NC(c2cccc(F)c2)N1Cc1ccco1 (stereo unspecified),53% (inactive),103% (inactive),92% (inactive),4.72% (inactive),87.3%,92%,-6.85% (inactive),-1.64% (inactive)
CCOCCCNC(=O)C1CC(=O)N(C2CCCC2)C1 (stereo unspecified),98% (inactive),97.7% (inactive),94.6% (inactive),4.13% (inactive),90.5%,94.6%,-0.91% (inactive),1.15% (inactive)
CCC1CCCCN1c1nc(-c2ccncc2)nc2ccccc12 (stereo unspecified),76.5% (inactive),15.1% (active),14.5% (active),-40.4% (inactive),55%,14.5%,-0.79% (inactive),0.49% (inactive)
COc1ccc(C(=O)Nc2nc(C)c(C(=O)N(C)C)s2)cc1OC,70% (inactive),91% (inactive),94.9% (inactive),10.6% (inactive),84.3%,94.9%,-8.63% (inactive),4.52% (inactive)
Cc1ccc2c(c1)NC(=O)C(CC(=O)NCCCN1CCN(c3cc(Cl)ccc3C)CC1)O2 (stereo unspecified),75.5% (inactive),1.67% (active),22.9% (active),-17.8% (inactive),40.7%,22.9%,3.07% (inactive),0.98% (inactive)

SMILES,viability [1],viability [2],viability [3],differential viability (reversal) ([4]; H69AR cells + 2 uM doxorubicin),"viability [4, 7]","viability [4, 8]",inhibition [5],inhibition [6]
COC(=O)c1ccc(C2C(C#N)=C(N)Oc3cc(C)n(C)c(=O)c32)cc1 (stereo unspecified),104% (inactive),95.5% (inactive),97.8% (inactive),2.3% (inactive),95.4%,97.8%,-0.82% (inactive),-3.23% (inactive)
Cc1nc(CCNS(=O)(=O)c2cccs2)cs1,86% (inactive),105% (inactive),97.5% (inactive),11.5% (inactive),86%,97.5%,7.92% (inactive),-12.8% (inactive)
Cc1cc(C)n(-c2nc3sc4c(c3c3nnc(SC(C)C)n23)CC(C)(C)OC4)n1,96% (inactive),96.6% (inactive),84.4% (inactive),2.36% (inactive),82%,84.4%,1.23% (inactive),17.6% (inactive)
CCCCNC(=O)c1nnn(-c2ccccc2)c1N,88% (inactive),113% (inactive),92.2% (inactive),-0.63% (inactive),92.8%,92.2%,4.03% (inactive),2.3% (inactive)
CC(=O)Nc1ccc(NC(=O)Cn2cc3c(n2)CCC(C)C3)cc1 (stereo unspecified),108% (inactive),103% (inactive),90.6% (inactive),-4.05% (inactive),94.6%,90.6%,-8.24% (inactive),-8.73% (inactive)
CN(C)c1ccc(C=NCC2(O)CCOC(C)(C)C2)cc1 (stereo unspecified),91% (inactive),91.8% (inactive),89.2% (inactive),0.32% (inactive),88.9%,89.2%,-7.67% (inactive),3.27% (inactive)
CC(C)Oc1ccc2c(=O)c(-c3ccccc3)coc2c1,121% (inactive),87% (inactive),89.7% (inactive),6.81% (inactive),82.8%,89.7%,-1.04% (inactive),-0.17% (inactive)
O=C(Nc1ccc(NC(=O)c2ccco2)nc1)c1cccnc1,102% (inactive),121% (inactive),88.7% (inactive),-1.89% (inactive),90.6%,88.7%,-7.4% (inactive),0.65% (inactive)
CCCNC(=O)NS(=O)(=O)c1ccc(Cl)cc1,124% (inactive),85% (inactive),97.5% (inactive),10.4% (inactive),87.1%,97.5%,-1.17% (inactive),0.83% (inactive)
COc1cccc(NC(=O)c2ccccc2NS(C)(=O)=O)c1,86% (inactive),91.8% (inactive),91.9% (inactive),4.45% (inactive),87.5%,91.9%,-5.89% (inactive),-3.45% (inactive)
Cc1ccc(S(=O)(=O)N2CCN(C(=O)N3CCOCC3)C2c2ccc(N(C)C)cc2)cc1 (stereo unspecified),106% (inactive),96.3% (inactive),110% (inactive),5.79% (inactive),105%,110%,-6.03% (inactive),9.64% (inactive)
Cc1cc(N2CCN(C3CCCC3)CC2)n2c(nc3ccccc32)c1C#N,78% (inactive),96.8% (inactive),91.4% (inactive),28.1% (inactive),63.3%,91.4%,-2.19% (inactive),2.42% (inactive)
CCC(=O)Oc1ccc(C/C(=N\O)c2ccc(O)cc2O)o1,85% (inactive),90.6% (inactive),52.5% (inactive),-33% (inactive),85.5%,52.5%,3.01% (inactive),13.8% (inactive)
CC(=O)c1n[nH]nc1NC(=O)c1ccccc1,120% (inactive),97.6% (inactive),89.9% (inactive),-6.65% (inactive),96.6%,89.9%,-1.69% (inactive),0.16% (inactive)
Cc1onc(-c2ccccc2)c1C(=O)NCCN1CCOCC1,94% (inactive),102% (inactive),98% (inactive),10.1% (inactive),87.9%,98%,-4.93% (inactive),-4% (inactive)
Cc1nc(-c2ccccc2)sc1C(N)=O,107% (inactive),96.4% (inactive),94.4% (inactive),-12.1% (inactive),106%,94.4%,-3.29% (inactive),12.6% (inactive)
CCC(C(=O)N1CCc2cc(OC)c(OC)cc2C1)c1ccccc1 (stereo unspecified),99% (inactive),109% (inactive),94.5% (inactive),2.46% (inactive),92%,94.5%,-4.52% (inactive),-11.9% (inactive)
Cc1nnc(Nc2ccccn2)c2ccccc12,89% (inactive),81.1% (inactive),87.3% (inactive),-2.5% (inactive),89.8%,87.3%,0.27% (inactive),-4.84% (inactive)
